Measurements: article PMC7941214 (Journal of medicinal chemistry, 2019)
Values joined by “and” are separate entries in the source; they are usually repeats but may differ in a detail not shown here. Equal entries are not always repeated.

Experiments:
A. baumannii NCTC 13420 = assay: Broth microdilution MIC/MBC, A. baumannii; type: cell-based, Acinetobacter baumannii; details: for MIC A. baumannii NCTC 13420: value before the parentheses, two values = two repeats; for MBC A. baumannii NCTC 13420: value in parentheses
P. aeruginosa NCTC 13437 = assay: Broth microdilution MIC/MBC, P. aeruginosa; type: cell-based, Pseudomonas aeruginosa; details: value before the parentheses; two values = two repeats
In short: (§1)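 CLSI broth microdilution in cation-adjusted Mueller–Hinton broth. Log-phase cultures were diluted to 7.5 × 10^5 CFU/mL, then mixed 1:1 with 2-fold serial dilutions of gold complexes from DMSO or water stocks, in triplicate, and held 37 °C, 18 h, static. MIC: lowest concentration giving >90% inhibition by OD600 against medium-only and bacteria-only wells. […] E. coli ATCC 25922 quality control was checked each run with ciprofloxacin and […].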

E. cloacae NCTC 13405 = assay: Broth microdilution MIC/MBC, E. cloacae; type: cell-based, Enterobacter cloacae; details: for MIC E. cloacae NCTC 13405: value before the parentheses, two values = two repeats; for MBC E. cloacae NCTC 13405: value in parentheses
In short: as §1

[1] = test system: K. pneumoniae ATCC 700603; assay: Broth microdilution MIC/MBC, K. pneumoniae; type: cell-based, Klebsiella pneumoniae; details: for MIC K. pneumoniae ATCC 700603: value before the parentheses, two values = two repeats; for MBC K. pneumoniae ATCC 700603: value in parentheses
In short: as §1

S. aureus JE2 (USA300) = assay: Broth microdilution MIC/MBC, S. aureus; type: cell-based, Staphylococcus aureus; details: for MIC S. aureus JE2 (USA300): value before the parentheses, two values = two repeats; for MBC S. aureus JE2 (USA300): value in parentheses
In short: as §1

E. faecium ATCC 700221 = assay: Broth microdilution MIC/MBC, E. faecium; type: cell-based, Enterococcus faecium; details: for MIC E. faecium ATCC 700221: value before the parentheses, two values = two repeats; for MBC E. faecium ATCC 700221: value in parentheses
In short: as §1

E. coli ATCC 25922 = assay: Broth microdilution MIC/MBC, E. coli; type: cell-based, Escherichia coli; details: for MIC E. coli ATCC 25922: value before the parentheses, two values = two repeats; for MBC E. coli ATCC 25922: value in parentheses
In short: as §1

Log P determination = details: n-octanol/water, Au by FAAS

Compound: COc1ccc([P+]([Au-][S][C@@H]2OC(COC(C)=O)[C@@H](OC(C)=O)[C@H](OC(C)=O)C2OC(C)=O)(c2ccc(OC)cc2)c2ccc(OC)cc2)cc1 (stereo partly drawn) [Compound 34, (2,3,4,6-Tetra-O-acetyl-1-thio-β-D-glucopyranosato)(tris(4-methoxyphenyl)phosphine) Gold(I)]
- MIC A. baumannii NCTC 13420 (A. baumannii NCTC 13420): >281 µM
- MIC P. aeruginosa NCTC 13437 (P. aeruginosa NCTC 13437): >281 µM
- MIC E. cloacae NCTC 13405 (E. cloacae NCTC 13405): >281 µM
- MIC K. pneumoniae ATCC 700603 [1]: >281 µM
- MIC S. aureus JE2 (USA300) (S. aureus JE2 (USA300)): 1 µM
- MBC S. aureus JE2 (USA300) (S. aureus JE2 (USA300)): 2 µM
- MIC E. faecium ATCC 700221 (E. faecium ATCC 700221): 2 µM and 4 µM
- MBC E. faecium ATCC 700221 (E. faecium ATCC 700221): 4 µM
- MIC E. coli ATCC 25922 (E. coli ATCC 25922): >281 µM
- log P (Log P determination): >3.03

Compound: CC(=O)OCC1O[C@@H]([S][Au-][P+](c2ccc(F)cc2)(c2ccc(F)cc2)c2ccc(F)cc2)C(OC(C)=O)[C@@H](OC(C)=O)[C@@H]1OC(C)=O (stereo partly drawn) [Compound 35, (2,3,4,6-Tetra-O-acety/-1-thio-β-D-glucopyranosato)(tris(4-fluorophenyl)phosphine) Gold(I)]
- MIC A. baumannii NCTC 13420 (A. baumannii NCTC 13420): >292 µM
- MIC P. aeruginosa NCTC 13437 (P. aeruginosa NCTC 13437): >292 µM
- MIC E. cloacae NCTC 13405 (E. cloacae NCTC 13405): >292 µM
- MIC K. pneumoniae ATCC 700603 [1]: >292 µM
- MIC S. aureus JE2 (USA300) (S. aureus JE2 (USA300)): 1 µM
- MBC S. aureus JE2 (USA300) (S. aureus JE2 (USA300)): 2 µM
- MBC E. faecium ATCC 700221 (E. faecium ATCC 700221): 5 µM
- MIC E. coli ATCC 25922 (E. coli ATCC 25922): >292 µM
- log P (Log P determination): >3.04

Compound: CC(=O)OCC1O[C@@H]([S][Au-][P+](c2ccc(C(F)(F)F)cc2)(c2ccc(C(F)(F)F)cc2)c2ccc(C(F)(F)F)cc2)C(OC(C)=O)[C@@H](OC(C)=O)[C@@H]1OC(C)=O (stereo partly drawn) [Compound 36, (2,3,4,6-Tetra-O-acetyl-1-thio-β-D-glucopyranosato)(tris(4-(trifluoromethyl)phenylphosphine)) Gold(I)]
- MIC A. baumannii NCTC 13420 (A. baumannii NCTC 13420): >249 µM
- MIC P. aeruginosa NCTC 13437 (P. aeruginosa NCTC 13437): >249 µM
- MIC E. cloacae NCTC 13405 (E. cloacae NCTC 13405): >249 µM
- MIC K. pneumoniae ATCC 700603 [1]: >249 µM
- MIC S. aureus JE2 (USA300) (S. aureus JE2 (USA300)): 4 µM
- MBC S. aureus JE2 (USA300) (S. aureus JE2 (USA300)): 8 µM
- MIC E. faecium ATCC 700221 (E. faecium ATCC 700221): 31 µM
- MBC E. faecium ATCC 700221 (E. faecium ATCC 700221): 62 µM
- MIC E. coli ATCC 25922 (E. coli ATCC 25922): >249 µM
- log P (Log P determination): >3.55

Compound: C[PH](C)(C)[Au][S]C1OC(CO)C(O)C(O)C1O [Compound 37, (1-Thio-β-D-glucopyranosato)(trimethylphosphine) Gold(I)]
- MBC A. baumannii NCTC 13420 (A. baumannii NCTC 13420): 17 µM
- MIC P. aeruginosa NCTC 13437 (P. aeruginosa NCTC 13437): >547 µM
- MBC E. cloacae NCTC 13405 (E. cloacae NCTC 13405): 17 µM
- MIC K. pneumoniae ATCC 700603 [1]: 34 µM
- MBC K. pneumoniae ATCC 700603 [1]: 34 µM
- MIC S. aureus JE2 (USA300) (S. aureus JE2 (USA300)): 0.3 µM and 0.5 µM
- MBC S. aureus JE2 (USA300) (S. aureus JE2 (USA300)): 1 µM
- MIC E. faecium ATCC 700221 (E. faecium ATCC 700221): 0.3 µM and 0.5 µM
- MBC E. faecium ATCC 700221 (E. faecium ATCC 700221): 0.5 µM
- MIC E. coli ATCC 25922 (E. coli ATCC 25922): 9 µM
- MBC E. coli ATCC 25922 (E. coli ATCC 25922): 9 µM
- log P (Log P determination): −1.63

Compound: C[PH](C)(C)[Au][S]C1OC(CO)C(O)C(O)C1O [Compound 38, (1-Thioβ-D-galatopyranosato)(trimethylphosphine) Gold(I)]
- MIC A. baumannii NCTC 13420 (A. baumannii NCTC 13420): 17 µM and 9 µM
- MBC A. baumannii NCTC 13420 (A. baumannii NCTC 13420): 17 µM
- MIC P. aeruginosa NCTC 13437 (P. aeruginosa NCTC 13437): >547 µM
- MIC E. cloacae NCTC 13405 (E. cloacae NCTC 13405): 4.5 µM and 4 µM
- MBC E. cloacae NCTC 13405 (E. cloacae NCTC 13405): 4.5 µM and 4 µM
- MIC K. pneumoniae ATCC 700603 [1]: 34 µM
- MBC K. pneumoniae ATCC 700603 [1]: 34 µM
- MIC S. aureus JE2 (USA300) (S. aureus JE2 (USA300)): 0.3 µM
- MBC S. aureus JE2 (USA300) (S. aureus JE2 (USA300)): 0.3 µM
- MIC E. faecium ATCC 700221 (E. faecium ATCC 700221): 0.3 µM and 0.5 µM
- MBC E. faecium ATCC 700221 (E. faecium ATCC 700221): 0.5 µM
- MIC E. coli ATCC 25922 (E. coli ATCC 25922): 9 µM
- MBC E. coli ATCC 25922 (E. coli ATCC 25922): 9 µM
- log P (Log P determination): −1.88

Compound: CC(=O)NC1C([S][Au][PH](C)(C)C)OC(CO)C(O)C1O [Compound 39, (2-Acetamido-2-deoxy-1-thio-β-D-glucopyranosato)-(trimethylphosphine) Gold(I)]
- MIC A. baumannii NCTC 13420 (A. baumannii NCTC 13420): 16 µM and 8 µM
- MBC A. baumannii NCTC 13420 (A. baumannii NCTC 13420): 16 µM
- MIC P. aeruginosa NCTC 13437 (P. aeruginosa NCTC 13437): >503 µM
- MIC E. cloacae NCTC 13405 (E. cloacae NCTC 13405): 8 µM and 16 µM
- MBC E. cloacae NCTC 13405 (E. cloacae NCTC 13405): 16 µM
- MIC K. pneumoniae ATCC 700603 [1]: 31 µM
- MBC K. pneumoniae ATCC 700603 [1]: 126 µM
- MIC S. aureus JE2 (USA300) (S. aureus JE2 (USA300)): 0.5 µM
- MBC S. aureus JE2 (USA300) (S. aureus JE2 (USA300)): 0.5 µM
- MBC E. faecium ATCC 700221 (E. faecium ATCC 700221): 0.5 µM
- MBC E. coli ATCC 25922 (E. coli ATCC 25922): 31 µM
- log P (Log P determination): −2.03
